Source: ChEMBL document CHEMBL3244412, “Benzopyrones. 14. Synthesis and antiallergic properties of some N-tetrazolylcarboxamides and related compounds” (1978)
Values after ≈ are worked out from the molar mass of the structure shown.

How the values were obtained:
[1] = Antianaphylactic activity in rat mast cells assessed as inhibition of DNP-ovalbumin-induced histamine release after 15 mins by superfusion assay relative to 4-oxo-N-(5-tetrazolyl)-4H-l-benzopyran-2-carboxamide; format: functional, Mast cell
Summary of the method: (§1)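 Peritoneal and pleural cells from male albino rats were washed, sensitized with 1:10 rat reaginic anti-DNP-ovalbumin serum for 2 h at 37 °C, and resuspended at 1.2-1.7 × 10⁵ mast cells/mL. Compound and DNP-ovalbumin were added together and incubated for 15 min at 37 °C. Supernatant (free) and lysed-cell (residual) histamine were assayed by guinea pig ileum superfusion bioassay. Inhibition of net histamine release was used to derive EC50 from dose ranging against the reference compound.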

[2] = Antianaphylactic activity in rat mast cells assessed as inhibition of DNP-ovalbumin-induced histamine release after 15 mins by superfusion assay; format: functional; settings: Mast cell, 0.25 h, read-out: ED50 (the source's name); summary of the method: as §1
[3] = test system: Rattus norvegicus; experiment: Antiallergic activity in rat assessed as inhibition of DNP-ovalbumin-induced passive cutaneous anaphylaxis at 1 mg/kg, iv after 30 mins relative to control; format: functional; settings: for inhibition in vivo at 1 mg/kg: Rattus norvegicus, iv, 0.5 h
Summary of the method: (§2)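 Female albino rats (groups of four) were shaved and sensitized by dorsal intradermal injection of 0.1 mL diluted rat reaginic anti-DNP-ovalbumin serum, raised with Bordetella pertussis adjuvant. After 48 h they were challenged iv with 2 mg DNP-ovalbumin in 0.5 mL 1% Evans blue/saline, with the compound given iv in aqueous solution at the same time. After 30 min, skin weals were scored visually on a 5-point scale; % inhibition was taken versus vehicle controls.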

[4] = test system: Rattus norvegicus; experiment: Antiallergic activity in rat assessed as inhibition of DNP-ovalbumin-induced passive cutaneous anaphylaxis at 5 mg/kg, iv after 30 mins relative to control; format: functional; settings: 0.5 h; summary of the method: as §2

Compound	EC50 [2] [µg/mL]	fold change (potency relative to reference compound) [1]	inhibition in vivo at 1 mg/kg [3] [%]	inhibition in vivo at 5 mg/kg [4] [%]	inhibition (INH) [3] [%]
O=C(Nc1nnn[nH]1)c1ccc2occc(=O)c2c1	0.7 (≈ 2.72 µM)	0.08	35		
Cn1nnc(NC(=O)c2cc(=O)c3ccccc3o2)n1			25		
CN1CCN(C(=O)/C=C/c2coc3ccccc3c2=O)CC1	> 18	<0.005	0		
CCOC(=O)C(=O)Nc1ccc2oc(C(=O)OCC)cc(=O)c2c1	12 (≈ 36 µM)	0.005	65		
NCCCO.O=C(Nc1nnn[nH]1)c1oc2ccccc2c(=O)c1NCCCO	0.024	0.67	100		
O=C(Nc1nnn[nH]1)c1oc2ccccc2c(=O)c1N1CCOCC1	> 18	<0.005	10		
NC(=O)c1cc(=O)c2cc(N)ccc2o1	> 18	<0.005	10		
Cc1oc2ccc(S(=O)(=O)Nc3nnn[nH]3)cc2c(=O)c1C	> 18	<0.005	20		
O=C([O-])c1cc(=O)c2c(OCC(O)COc3cccc4oc(C(=O)[O-])cc(=O)c34)cccc2o1.[Na+].[Na+] [CROMOLYN SODIUM]	2.55	0.02	40		
O=C(NCCO)c1ccc2oc(C(=O)NCCO)cc(=O)c2c1	> 18	<0.005	15		
O=c1c(-n2nn[nH]c2=O)coc2ccccc12	5 (≈ 21.7 µM)	0.01		75	
O=C(Nc1nnn[nH]1)c1cccc2c(=O)c3ccccc3[nH]c12	0.65 (≈ 2.12 µM)	0.14	90		
CN1CCN(C(=O)c2coc3ccccc3c2=O)CC1.Cl	14	0.007	20		
O=C(O)c1coc2ccccc2c1=O	> 18	<0.005	20		
COc1ccc2c(=O)c(-c3ccccc3)c(C(=O)Nc3nnn[nH]3)oc2c1	> 18	<0.005	25		
Cc1ccc2oc(C(=O)O)c(-c3ccccc3)c(=O)c2c1	> 18	<0.005	0		
O=C(O)c1ccc2occc(=O)c2c1	> 18	<0.005	0		
NC(=O)c1cc(=O)c2ccc(O)c(N)c2o1	> 18	<0.005	15		
O=c1c(/C=N/O)coc2ccccc12	> 18	0.0006	25		
O=C(O)CNC(=O)c1ccc2oc(C(=O)NCC(=O)O)cc(=O)c2c1	> 18	<0.005	10		
O=C(Nc1nnn[nH]1)c1ccc2oc(C(=O)Nc3nnn[nH]3)cc(=O)c2c1	0.55 (≈ 1.49 µM)	0.1	100		
O=C(Nc1nnn[nH]1)c1ccc2oc(-c3nnn[nH]3)cc(=O)c2c1	0.055 (≈ 0.169 µM)	1	70		

More lines, main results first:

EC50 [2] [µg/mL]	Compound	fold change (potency relative to reference compound) [1]	inhibition in vivo at 1 mg/kg [3] [%]	inhibition in vivo at 5 mg/kg [4] [%]	inhibition (INH) [3] [%]
0.1 (≈ 0.307 µM)	O=C(Nc1nnn[nH]1)c1cc(=O)c2cc(-c3nnn[nH]3)ccc2o1	0.85	70		
> 18	O=C(Nc1nccs1)c1cc(=O)c2ccccc2o1	<0.005	15		
2.3 (≈ 8.15 µM)	N#Cc1ccc2oc(C(=O)Nc3nnn[nH]3)cc(=O)c2c1	0.03	100		
0.4 (≈ 1.4 µM)	CNc1c(C(=O)Nc2nnn[nH]2)oc2ccccc2c1=O	0.04	100		
0.58 (≈ 2.14 µM)	Cc1ccc2c(=O)cc(C(=O)Nc3nnn[nH]3)oc2c1	0.19	75		
0.085 (≈ 0.269 µM)	O=C(Nc1nnn[nH]1)c1oc2ccccc2c(=O)c1NCCO	0.18	100		
> 18	O=C(O)CCNC(=O)c1cc(=O)c2ccccc2o1	<0.005	0		
> 18	O=C(O)CCCCCNC(=O)c1cc(=O)c2ccccc2o1	<0.005	0		
5.5 (≈ 18.2 µM)	O=C(Nc1nnn[nH]1)c1cc(=O)c2cc([N+](=O)[O-])ccc2o1	0.01	15		
0.048 (≈ 0.167 µM)	COc1ccc2c(=O)cc(C(=O)Nc3nnn[nH]3)oc2c1	1.8	75		
11 (≈ 32 µM)	CCOC(=O)c1cc(=O)c2cc(NC(=O)Cc3nnn[nH]3)ccc2o1	0.005	65		
0.075 (≈ 0.277 µM)	Cc1ccc2oc(C(=O)Nc3nnn[nH]3)cc(=O)c2c1	1.2	75		
0.11 (≈ 0.403 µM)	O=C(Nc1nnn[nH]1)c1cc(=O)c2ccc(O)cc2o1	0.77	65		
> 18	O=C(Cc1nnn[nH]1)Nc1coc2ccccc2c1=O	<0.005		0	
0.033 (≈ 0.128 µM)	O=C(Nc1nnn[nH]1)c1coc2ccccc2c1=O	0.48	65		
8 (≈ 23 µM)	Cc1ccc2oc(C(=O)Nc3nnn[nH]3)c(-c3ccccc3)c(=O)c2c1	0.005	50		
0.75 (≈ 2.57 µM)	O=C(Nc1nnn[nH]1)c1cc(=O)c2cc(Cl)ccc2o1	0.12	65		
> 18	CN(C(=O)c1cc(=O)c2ccccc2o1)c1nnn[nH]1	<0.005	0		
> 18	O=C(O)CCCNC(=O)c1cc(=O)c2ccccc2o1	<0.005	0		
0.8 (≈ 2.74 µM)	O=C(Nc1nnn[nH]1)c1oc2ccccc2c(=O)c1Cl	0.11	75		
> 18	O=C(Nc1nnn[nH]1)c1cc2ccccc2c(=O)o1	<0.005	0		
> 18	Cn1nnnc1NC(=O)c1cc(=O)c2ccccc2o1	<0.005	0		
0.16	Cc1ccc2c(=O)cc(C(=O)Nc3nnn[nH]3)oc2c1.NCCO	0.75			80
6 (≈ 21.2 µM)	O=C(/C=C/c1coc2ccccc2c1=O)Nc1nnn[nH]1	<0.005	65		
> 18	O=C(Nc1nnn[nH]1)c1coc(=O)c2ccccc12	<0.005	0		
0.4 (≈ 1.47 µM)	Cc1c(C(=O)Nc2nnn[nH]2)oc2ccccc2c1=O	1	70		
> 18	CN1CCN(C(=O)c2cc(=O)c3ccccc3o2)CC1.Cl	<0.005	0		
5 (≈ 19.5 µM)	O=C(Nc1nc[nH]n1)c1cc(=O)c2ccccc2o1	0.002	0		
